What was measured:
[1] = system: poly (dG-dC).poly (dG-dC); conditions: cited from earlier work
[2] = system: poly (dA-dT).poly (dA-dT); conditions: cited from earlier work
[3] = system: pBR322 plasmid DNA; experiment: Electrophoresis Mobility Shift Assay; type: binding; conditions: pBR322, 20 h at 37°C, molar ratios 0.25 to 1.0 (cisplatin 0.5 eq.)
[4] = system: CT DNA; experiment: Thermal denaturation of CT DNA; type: binding, calf; conditions: 0.5 equivalents of drug, 1h at 25°C, 5 mM Tris/HCl buffer; for ΔTm /1h incubation/25mM NaClO4: pH=7.39, 25mM NaClO4; for ΔTm /1h incubation/50m M NaClO4: pH=7.39, 50 mM NaClO4
[5] = system: CT DNA; experiment: Circular dichroism spectroscopy of CT DNA; type: binding, calf; conditions: incubated at 37°C with increasing drug/DNA ratios
[6] = system: CT DNA; experiment: Spectrophotometric; type: binding, calf; conditions: 25°C, 5mM Tris/HCl, 50 mM NaClO4 buffer, pH=7.39; average of values calculated at 330 and 343 nm
[7] = system: SUP-T1 lymphoma cells; experiment: Cytotoxicity assay by flow cytometry; type: cell-based, human
[8] = system: CT DNA; experiment: Fluorimetric; type: binding, calf; conditions: 25°C, 5mM Tris/HCl, 50 mM NaClO4 buffer, pH=7.39; values calculated at 380 nm
[9] = system: Jurkat human T lymphocyte leukemia cells; experiment: Cytotoxicity assay by flow cytometry; type: cell-based
[10] = system: several cancer cell lines; conditions: cited from earlier work
[11] = system: HCT-116 colon cancer cell lines; conditions: cited from earlier work
[12] = system: Jurkat cells; experiment: Apoptosis assay by two-color flow cytometry; type: cell-based, human; conditions: 100 µM, 16 h
Procedure, shortened: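 Jurkat cells were plated at 100,000 cells/well in RPMI 1640 with antibiotics and 10% heat-inactivated newborn calf serum, then exposed to 100 µM test compound (in 0.9% NaCl or DMSO) for 16 h. Cells were pelleted cold, washed in cold medium then PBS, and stained with Annexin V-FITC plus PI in HEPES binding buffer (pH 7.4, 140 mM NaCl, 2.55 mM CaCl2). Compensation used unstained, single- and double-stained cells.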

[13] = system: dedifferentiated liposarcoma cell line LS141; conditions: cited from earlier work

Compound	effect on electrophoretic mobility of CCC and OC forms [3]	ΔTm /1h incubation/25mM NaClO4 [4]	ΔTm /1h incubation/50m M NaClO4 [4]	Kb1, Absorption Titration [6]	Kb2, Absorption Titration [6]	Kb1, Emission Titration [8] [M⁻¹]	Kb2, Emission Titration [8] [M⁻¹]	other results
CCN(CC)CCCC(C)Nc1ccnc2cc(Cl)ccc12.O=P(O)(O)O.O=P(O)(O)O (single isomer, unassigned; (-)) [(−)-CQDP]								binding affinity ratio of (−) to (+) enantiomer [1]: 1.29; binding affinity ratio of (−) to (+) enantiomer [2]: 1.28
CCN(CC)CCCC(C)Nc1ccnc2cc(Cl)ccc12 (stereo not shown) [CQDP, chloroquine diphosphate]	does not cause any significant effect	+4.9 °C	+3.0 °C	1.07 ± 0.05 x 10^7 M^−1	1.23 ± 0.68 x 10^5 M^−1	2.63e+07	438000	changes in CD spectrum of CT DNA [5]: two new sizable CD bands at 330 and 340 nm; CC50 ([7]; Homo sapiens, SUP-T1, 20 h): 130 µM; CC50 ([9]; Homo sapiens, 20 h): 95 µM
N.N.[Cl][Pt][Cl] [cisplatin]	decrease in mobility of the CCC form and an increase in mobility of the OC form							
Ru(KTZ)2Cl2								IC50 [10]: ~25 µM
[Ru(η^6-p-cymene)(η^6-CQDP)][BF4]2 [Complex 5]		+5.1 °C	+2.8 °C	2.10 ± 0.68 x 10^7 M^−1	3.15 ± 0.12 x 10^5 M^−1	1.2e+06	354000	antitumor activity (in words) [11]: active; mechanism of cell death (apoptosis/necrosis) [12]: mainly induce apoptosis; antitumor activity (in words) [13]: active; CC50 ([7]; SUP-T1, 20 h of incubation, PI and flow cytometry, average of triplicates): 70 µM; CC50 ([9]; 20 h of incubation, PI and flow cytometry, average of triplicates): 77 µM
